Measurements reported in the RNAGym collection of RNA variant scans (doi:10.1038/nmeth.2970).

B1: NELF-E aptamer (parent)
chain: CCCAACGACUGCCGAGCGAGAUUACGCUUGAGCGCCCCACUGAGGAUGCCCACGGGCGAUUGGGGCACGG

Variants of: B1
Experiment: HiTS-RAP
Conditions: with NELF-E (Drosophila)
How it was run: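 Aptamer DNA templates carrying a T7 promoter and ter site were sequenced on an Illumina GAIIx flowcell, then transcribed in situ by T7 RNA polymerase and halted by GST-Tus (30 minutes, 37°C). Clusters were imaged after 30-minute room-temperature equilibration with NELF-E-mOrange at 0.064 to 1000 nM in HEPES binding buffer, and only the first binding curve was used. Intensities were normalised to sequencing intensity and averaged per sequence. Kd came from weighted Hill fits, keeping fits with variance below 1,000,000.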

CCCAACGGCUGCCGAGCGAGAUUACGCUUGAGCGCCCCACUGAGGAUGCCCACGGGCGAUUGGAGCACGG [A8G G64A] and CCCAACGGCUGCCGAACGAGAUUACGCUUGAGCGCCCCACUGAGGAUGCCCACGGGCGAUUGGGGCACGG [A8G G16A] are within 1.5-fold of each other in Kd: 7.44 nM for the first, 5.75 nM for the second.

Compared with CCCAACGGCUGCCGAUCGAGAUUACGCUUGAGCGCCCCACUGAGGAUGCCCACGGGCGAUUGGGGCACGG [A8G G16U], CCCAACGGCUGCCGAGCGAGAUUACGCUUGAGCGCCCCACUGAGGAUACCCACGGGCGAUUGGGGCACGG [A8G G48A] is 1.7-fold higher in Kd: 6.76 nM for the first, 11.7 nM for the second.

CCCAACGGCUGCCAAGCGAGAUUACGCUUGAGCGCCCCACUGAGGAUGCCCACGGGCGAUUGGGGCACGG [A8G G14A] and CCCAACGGCUGCCUAGCGAGAUUACGCUUGAGCGCCCCACUGAGGAUGCCCACGGGCGAUUGGGGCACGG [A8G G14U] are within 1.5-fold of each other in Kd: 6.2 nM for the first, 7.09 nM for the second.

First: CCCAACGUCUGCCGAGCGAGAUUACGCUUGAGCGCCCCACUGAGGAUGCCCACGGGCGGUUGGGGCACGG [A8U A59G]
Second: CCCAACGGCUGCCGAGCGAGAUUACGCUUAAGCGCCCCACUGAGGAUGCCCACGGGCGAUUGGGGCACGG [A8G G30A]
The Kd of the first is 9.7-fold higher: 47.2 nM for the first, 4.89 nM for the second.

Going from CCCAACGGCUGCCGAGCGAGAUUACGCUUUAGCGCCCCACUGAGGAUGCCCACGGGCGAUUGGGGCACGG [A8G G30U] to CCCAACGUCUGCCGAGCGAGAUUACGCUUGAGCGCCCCUCUGAGGAUGCCCACGGGCGAUUGGGGCACGG [A8U A39U], the Kd rises from 4.7 nM to 28.6 nM (6.1-fold). The first binds more tightly here.

CCCAACGGCUGCCGAGCGAGAGUACGCUUGAGCGCCCCACUGAGGAUGCCCACGGGCGAUUGGGGCACGG [A8G U22G] and CCCAACGGCUGCCGAGCGAGACUACGCUUGAGCGCCCCACUGAGGAUGCCCACGGGCGAUUGGGGCACGG [A8G U22C] are within 1.5-fold of each other in Kd: 5.75 nM for the first, 5.08 nM for the second.

CCCAACGGCUGCCGAGCGAAAUUACGCUUGAGCGCCCCACUGAGGAUGCCCACGGGCGAUUGGGGCACGG [A8G G20A] and CCCAACGGCUGCCGAGCGAUAUUACGCUUGAGCGCCCCACUGAGGAUGCCCACGGGCGAUUGGGGCACGG [A8G G20U] are within 1.5-fold of each other in Kd: 5.52 nM for the first, 6.35 nM for the second.

CCCAACGGCUGCCGAGCGAGAUUACGCUUGAGCGCCCCACUGAGGAUGCCCACAGGCGAUUGGGGCACGG [A8G G54A] and CCCAACGGCUGCCGAGCGAGAUUACGCUUGAGCGCCCCACUGAGGAUGCCCACGGGCUAUUGGGGCACGG [A8G G58U] are within 1.5-fold of each other in Kd: 14.6 nM for the first, 20.1 nM for the second.

CCCAACGUCUGCCGAGCGAGAUUGCGCUUGAGCGCCCCACUGAGGAUGCCCACGGGCGAUUGGGGCACGG [A8U A24G] and CCCAACGGCUGCCGAGCGAGAUUACGCUUGAGCACCCCACUGAGGAUGCCCACGGGCGAUUGGGGCACGG [A8G G34A] are within 1.5-fold of each other in Kd: 6.05 nM for the first, 4.84 nM for the second.

CCCAACGGCUGCCGAGCGAGAUUACGCUUGAGCGCCCCACUGAGGAUGCCCACGUGCGAUUGGGGCACGG [A8G G55U] and CCCAACGGCUGCCGAGCGAGAUUACGCUUGAGCGCCCCACUGAGGAUGCCCACGAGCGAUUGGGGCACGG [A8G G55A] are within 1.5-fold of each other in Kd: 7.12 nM for the first, 10 nM for the second.

CCCAACGGCUGCCGAGCGAGAUUACGCUUGAGCGCCCCACGGAGGAUGCCCACGGGCGAUUGGGGCACGG [A8G U41G] and CCCAACGGCUGCCGAGCGAGAUUACGCUUGAGCGCCCCACUGAGGAUGCCCACGGGCGAUUGGGGUACGG [A8G C66U] are within 1.5-fold of each other in Kd: 6.37 nM for the first, 5.01 nM for the second.

CCCAACGGCUGCCGAGCUAGAUUACGCUUGAGCGCCCCACUGAGGAUGCCCACGGGCGAUUGGGGCACGG [A8G G18U] and CCCAACGGCUGCCGAGCAAGAUUACGCUUGAGCGCCCCACUGAGGAUGCCCACGGGCGAUUGGGGCACGG [A8G G18A] are within 1.5-fold of each other in Kd: 7.18 nM for the first, 6.78 nM for the second.

CCCAACGGCUGCCGAGCGAGAUUACGCUUGAGCGCCCCACUGAGGAUGCCCACGGGUGAUUGGGGCACGG [A8G C57U] and CCCAACGGCUGCCGAGCGAGAUUACGCUUGAGCGCCCCACUGAGGAUGCCCACGGGCGAUUGGGUCACGG [A8G G65U] are within 1.5-fold of each other in Kd: 6 nM for the first, 8.03 nM for the second.

CCCAACGGCUGCCGAGCGAGAUUACGCUUGAGCGCCCCACUGAGGAUGCCCACGGGCGAUUGGGACACGG [A8G G65A] and CCCAACGGCAGCCGAGCGAGAUUACGCUUGAGCGCCCCACUGAGGAUGCCCACGGGCGAUUGGGGCACGG [A8G U10A] are within 1.5-fold of each other in Kd: 5.32 nM for the first, 5.37 nM for the second.

CCCAACGGCGGCCGAGCGAGAUUACGCUUGAGCGCCCCACUGAGGAUGCCCACGGGCGAUUGGGGCACGG [A8G U10G] and CCCAACGGCCGCCGAGCGAGAUUACGCUUGAGCGCCCCACUGAGGAUGCCCACGGGCGAUUGGGGCACGG [A8G U10C] are within 1.5-fold of each other in Kd: 5.44 nM for the first, 5.52 nM for the second.

First: CCCAACGGCUGCCGAGCGAGAUUACGCUUGAGCGCCCCACUGAGGAUGCCCACGGACGAUUGGGGCACGG [A8G G56A]
Second: CCCAACGGCUGCCGAGCGAGAUUACGCUUGAGCGCCCCACUGAGGAUGCCCACGGUCGAUUGGGGCACGG [A8G G56U]
The Kd of the first is 1.5-fold higher: 10 nM for the first, 6.49 nM for the second. The second binds more tightly here.

CCCAACGGCUGCCGAGCGAGAUUACGCUUGAGUGCCCCACUGAGGAUGCCCACGGGCGAUUGGGGCACGG [A8G C33U] and CCCAACGUCUGCCGAGCGAGAUUACGCUUGAGCGCCCCACUGAGGAUGCCCACGGGCGAUUGGGGCGCGG [A8U A67G] are within 1.5-fold of each other in Kd: 5.16 nM for the first, 5.61 nM for the second.

Going from CCCAACGUCUGCCGAGCGAGAUUACGCUUGAGCGCCCCACUGAGGAUGCCCACGGGCGAUUGGGGCUCGG [A8U A67U] to CCCAACGGCUGCCGAGCGAGAUUACGCUUGAGCGCCCCACUGAAGAUGCCCACGGGCGAUUGGGGCACGG [A8G G44A], the Kd rises from 7.42 nM to 39.3 nM (5.3-fold). The first binds more tightly here.

CCCAACGGCUGCCGAGCGAGAUUAUGCUUGAGCGCCCCACUGAGGAUGCCCACGGGCGAUUGGGGCACGG [A8G C25U] and CCCAACGGCUGCCGAGCGAGAUUACGCUUGAACGCCCCACUGAGGAUGCCCACGGGCGAUUGGGGCACGG [A8G G32A] are within 1.5-fold of each other in Kd: 5.14 nM for the first, 5.07 nM for the second.

With CCCAACGUCUGCCGAGCGAGAUUACGCUUGAGCGCCCCACUGAGGAUGCCCACGGGCGAUUGGGGCACGG [A8U] the Kd was 5.54 nM.
